Key:
[1] = tested on: HepG2; test: Cytotoxicity against human HepG2 cells up to 50 uM after 48 hrs by neutral red assay; assay type: cell-based; conditions: hepg2, 48 h
[2] = tested on: RAW264.7; test: Cytotoxicity against mouse RAW264.7 cells up to 50 uM after 48 hrs by neutral red assay; assay type: cell-based; conditions: raw264.7, 48 h
[3] = biological target: T1, Nitric oxide synthase, inducible (Mus musculus, UniProt P29477); test: Inhibition of iNOS in mouse RAW264.7 cells assessed as LPS-induced nitric oxide production treated for 30 mins followed by LPS challenge measured after 24 hrs by Griess reagent method; assay type: cell-based
T1 sequence (P29477 whole entry): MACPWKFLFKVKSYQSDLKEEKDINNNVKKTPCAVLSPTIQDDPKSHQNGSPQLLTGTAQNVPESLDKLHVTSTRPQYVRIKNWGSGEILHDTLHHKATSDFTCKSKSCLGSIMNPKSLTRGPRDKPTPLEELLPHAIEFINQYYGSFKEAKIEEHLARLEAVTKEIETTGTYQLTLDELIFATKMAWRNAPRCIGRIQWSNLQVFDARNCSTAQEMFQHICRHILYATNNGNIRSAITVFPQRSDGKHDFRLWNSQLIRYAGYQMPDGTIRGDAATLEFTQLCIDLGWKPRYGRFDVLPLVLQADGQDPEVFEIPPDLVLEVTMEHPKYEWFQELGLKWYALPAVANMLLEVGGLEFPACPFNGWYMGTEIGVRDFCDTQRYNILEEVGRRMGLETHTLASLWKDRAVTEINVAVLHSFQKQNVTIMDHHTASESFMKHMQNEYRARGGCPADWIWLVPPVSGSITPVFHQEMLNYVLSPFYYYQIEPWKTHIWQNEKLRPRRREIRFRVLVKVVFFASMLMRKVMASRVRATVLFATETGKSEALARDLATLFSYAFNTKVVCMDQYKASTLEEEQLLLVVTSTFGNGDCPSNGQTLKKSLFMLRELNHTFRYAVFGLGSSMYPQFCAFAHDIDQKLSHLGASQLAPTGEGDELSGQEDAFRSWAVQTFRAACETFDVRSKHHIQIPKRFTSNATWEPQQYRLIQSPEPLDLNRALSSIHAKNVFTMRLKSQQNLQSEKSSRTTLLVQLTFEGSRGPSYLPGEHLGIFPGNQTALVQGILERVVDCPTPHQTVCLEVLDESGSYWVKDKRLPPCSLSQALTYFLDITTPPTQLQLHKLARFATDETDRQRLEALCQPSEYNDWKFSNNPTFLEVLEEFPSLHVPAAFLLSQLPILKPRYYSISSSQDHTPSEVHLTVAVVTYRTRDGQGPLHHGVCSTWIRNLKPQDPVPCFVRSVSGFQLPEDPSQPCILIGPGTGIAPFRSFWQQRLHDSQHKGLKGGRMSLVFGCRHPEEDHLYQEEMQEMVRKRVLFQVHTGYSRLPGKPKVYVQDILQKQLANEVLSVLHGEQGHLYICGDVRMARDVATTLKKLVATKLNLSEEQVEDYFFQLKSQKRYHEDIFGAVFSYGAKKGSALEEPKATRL
Outline: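 RAW264.7 macrophages were grown in phenol red-free RPMI with 10% bovine calf serum. Cells were seeded at 100 000 per well and grown 24 h to at least 75% confluency. Compound was added 30 min before LPS 5 μg/mL, then incubated 24 h. Supernatant nitrite was measured by Griess reagent; percent inhibition is versus vehicle, with IC50 from dose-response curves. Positive control: parthenolide.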

[4] = Inhibition of PMA-induced NFkappaB transcriptional activity in human SW1353 cells treated for 30 mins followed by PMA challenge measured after 6 to 8 hrs by luciferase reporter gene assay; assay type: cell-based
Outline: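 After 24 h they were pretreated with compound for 30 min, then stimulated with PMA 70 ng/mL for 6−8 h. Percent decrease in luciferase is relative to vehicle. Positive control: parthenolide.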

[5] = tested on: HepG2; test: Antioxidant activity in human HepG2 cells assessed as inhibition of ABAP-induced intracellular peroxyl radical scavenging activity by measuring ROS production measured every 5 mins for 1 hr by fluorescence assay
[6] = biological target: T2, Peroxisome proliferator-activated receptor gamma (Homo sapiens) (UniProt P37231); test: Activation of PPARgamma in human HepG2 cells at 25 uM after 24 hrs by luciferase reporter gene assay relative to vehicle-treated control; assay type: cell-based
T2 sequence (whole entry): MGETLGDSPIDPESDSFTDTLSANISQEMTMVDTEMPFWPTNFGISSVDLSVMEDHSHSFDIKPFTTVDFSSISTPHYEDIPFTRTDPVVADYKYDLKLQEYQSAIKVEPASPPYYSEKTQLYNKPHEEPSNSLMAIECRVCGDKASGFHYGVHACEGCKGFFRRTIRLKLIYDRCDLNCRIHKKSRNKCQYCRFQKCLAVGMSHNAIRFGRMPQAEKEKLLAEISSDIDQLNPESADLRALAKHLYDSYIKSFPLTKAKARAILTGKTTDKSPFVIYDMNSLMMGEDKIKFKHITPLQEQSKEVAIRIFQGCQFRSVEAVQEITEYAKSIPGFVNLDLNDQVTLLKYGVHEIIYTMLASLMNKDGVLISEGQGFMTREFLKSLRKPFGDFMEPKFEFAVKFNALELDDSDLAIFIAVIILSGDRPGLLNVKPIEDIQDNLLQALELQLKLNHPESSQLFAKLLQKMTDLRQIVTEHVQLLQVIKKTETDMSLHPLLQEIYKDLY
Outline: (§1)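 HepG2 cells in DMEM with 10% FBS were electroporated at 160 V with a single 70 ms pulse. Plasmid pairs were pSG5-PPARα + PPRE X3-tk-luc, pCMV-rPPARγ + pPPREaP2-tk-luc, or pCMX-hLXRα + LXRE-tk-luc. Cells were seeded at 5 × 10^4 per well, grown 24 h, then dosed. After 24 h the cells were lysed and luciferase read. Fold induction is versus vehicle. Positive controls: ciprofibrate, rosiglitazone, 25-hydroxycholesterol.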

[7] = biological target: T3, Growth/differentiation factor 15 (Homo sapiens) (UniProt Q99988); test: Activation of NAG-1 in human SW1353 cells at 20 uM after 24 hrs by luciferase reporter gene assay relative to vehicle-treated control; assay type: cell-based
T3 sequence (whole entry): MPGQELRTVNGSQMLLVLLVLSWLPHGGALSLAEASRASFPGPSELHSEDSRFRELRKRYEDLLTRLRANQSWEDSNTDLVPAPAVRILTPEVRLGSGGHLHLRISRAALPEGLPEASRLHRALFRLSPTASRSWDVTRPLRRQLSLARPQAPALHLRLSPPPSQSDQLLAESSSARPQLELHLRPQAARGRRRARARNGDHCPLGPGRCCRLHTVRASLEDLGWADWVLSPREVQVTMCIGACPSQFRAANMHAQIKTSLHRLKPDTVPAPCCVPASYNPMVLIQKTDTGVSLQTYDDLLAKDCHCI
Outline: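 SW1353 chondrosarcoma cells in DMEM/F12 with 10% FBS were electroporated (160 V, one 70 ms pulse) with 25 μg […]. Cells were seeded at 1 × 10^5 per well, then dosed 24 h later for 24 h. Luciferase light output gave fold induction versus vehicle. Positive control: diclofenac.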

[8] = biological target: T4, Oxysterols receptor LXR-alpha (Homo sapiens) (UniProt Q13133); test: Activation of LXRalpha in human HepG2 cells at 25 uM after 24 hrs by luciferase reporter gene assay relative to vehicle-treated control; assay type: cell-based
T4 sequence (whole entry): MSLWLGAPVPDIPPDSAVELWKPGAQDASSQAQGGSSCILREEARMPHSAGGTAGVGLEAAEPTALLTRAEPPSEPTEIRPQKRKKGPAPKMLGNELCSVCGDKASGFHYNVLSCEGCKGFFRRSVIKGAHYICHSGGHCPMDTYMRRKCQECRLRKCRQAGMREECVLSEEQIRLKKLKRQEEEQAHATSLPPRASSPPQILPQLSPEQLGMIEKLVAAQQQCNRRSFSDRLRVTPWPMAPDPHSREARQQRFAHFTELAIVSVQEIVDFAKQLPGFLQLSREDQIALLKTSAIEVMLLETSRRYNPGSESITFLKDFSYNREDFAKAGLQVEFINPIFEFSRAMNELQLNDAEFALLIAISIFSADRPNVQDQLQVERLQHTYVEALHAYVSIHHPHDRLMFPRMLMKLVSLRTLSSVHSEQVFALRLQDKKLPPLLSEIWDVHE
Outline: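 HepG2 cells in DMEM with 10% FBS, electroporated (160 V, single 70 ms pulse) with pCMX-hLXRα plus LXRE-tk-luc plasmids; plated at 5 × 10^4 cells/well and grown 24 h. Treated with test compounds for 24 h, then lysed for luciferase read-out. Fold induction calculated against vehicle control; 25-hydroxycholesterol as positive control.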

[9] = biological target: T5, Peroxisome proliferator-activated receptor alpha (Homo sapiens) (UniProt Q07869); test: Activation of PPARalpha in human HepG2 cells at 25 uM after 24 hrs by luciferase reporter gene assay relative to vehicle-treated control; assay type: cell-based; outline: as §1
T5 sequence (whole entry): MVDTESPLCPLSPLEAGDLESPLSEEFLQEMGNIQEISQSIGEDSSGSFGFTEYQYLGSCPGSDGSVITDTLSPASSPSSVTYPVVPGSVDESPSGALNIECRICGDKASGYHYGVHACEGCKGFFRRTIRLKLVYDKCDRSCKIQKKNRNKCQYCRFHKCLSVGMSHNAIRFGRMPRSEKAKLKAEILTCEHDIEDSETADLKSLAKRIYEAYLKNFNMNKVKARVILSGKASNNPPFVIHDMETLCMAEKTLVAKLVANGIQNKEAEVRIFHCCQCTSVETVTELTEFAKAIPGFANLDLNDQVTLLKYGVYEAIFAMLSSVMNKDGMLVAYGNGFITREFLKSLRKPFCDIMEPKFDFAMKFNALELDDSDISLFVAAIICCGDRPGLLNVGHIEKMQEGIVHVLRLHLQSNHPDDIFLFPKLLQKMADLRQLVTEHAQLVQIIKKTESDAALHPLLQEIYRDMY

[10] = Homo sapiens, SW1353, read-out: IC50

Structure (SMILES)	Activity [1]	Activity [2]	IC50 ([3]; raw264.7)	IC50 [5] [µM]	IC50 ([4]; sw1353)	also measured
COC(=O)[C@]12C[C@@H](OC(=O)/C=C/c3ccc(O)c(O)c3)[C@@H](OC(=O)/C=C/c3ccc(O)c(O)c3)[C@@H](O1)[C@@H](COC(=O)/C=C/c1ccc(O)c(O)c1)O2 (relative stereo)	Non-toxic	Non-toxic	Not Active	26		IC50 [4, 10]: 42 µM
C=C1C(=O)O[C@@H]2C3O[C@]3(C)CC/C=C(\C)CC[C@@H]12 (some centres not stated)						IC50 ([3]; read-out: IC50): 1.05 µM; IC50 [4, 10]: 1.63 µM
O=c1c(O)c(-c2ccc(O)c(O)c2)oc2cc(O)cc(O)c12 [QUERCETIN]				11		
CC1(COc2ccc(CC3SC(=O)NC3=O)cc2)CCCCC1 (configuration not stated)						fold change (FC) [6]: 3.65
COC(=O)[C@]12C[C@@H](O)[C@@H](O)[C@H](O1)[C@@H](COC(=O)/C=C/c1ccc(O)c(O)c1)O2 (relative stereo)	Non-toxic	Non-toxic	Not Active	86	Not Active	
O=C(/C=C/c1ccc(O)c(O)c1)OC[C@H]1O[C@@]2(C(=O)O)C[C@@H](OC(=O)/C=C/c3ccc(O)c(O)c3)[C@@H](OC(=O)/C=C/c3ccc(O)c(O)c3)[C@H]1O2 (relative stereo)	Non-toxic	Non-toxic	Not Active	59.5	Not Active	
O=C(/C=C/c1ccc(O)c(O)c1)OC[C@H]1O[C@@]2(C(=O)O)C[C@@H](O)[C@@H](O)[C@@H]1O2 (relative stereo)	Non-toxic	Non-toxic	Not Active	> 100	Not Active	
O=C(O)Cc1ccccc1Nc1c(Cl)cccc1Cl						fold change (FC) [7]: 2.65
O=C(/C=C/c1ccc(O)c(O)c1)OC[C@H]1O[C@@]2(C(=O)O)C[C@@H](OC(=O)/C=C/c3ccc(O)c(O)c3)[C@@H](O)[C@@H]1O2 (relative stereo)	Non-toxic	Non-toxic	Not Active	79	Not Active	
COC(=O)[C@]12C[C@@H](OC(=O)/C=C/c3ccc(O)c(O)c3)[C@@H](O)[C@H](O1)[C@@H](COC(=O)/C=C/c1ccc(O)c(O)c1)O2 (relative stereo)	Non-toxic	Non-toxic	Not Active	34.5	Not Active	
C[C@H](CCCC(C)(C)O)[C@H]1CC[C@H]2[C@@H]3CC=C4C[C@@H](O)CC[C@]4(C)[C@H]3CC[C@]12C						fold change (FC) [8]: 4.67
CC(C)(Oc1ccc(C2CC2(Cl)Cl)cc1)C(=O)O (configuration not stated)						fold change (FC) [9]: 4.35

Reference: ChEMBL document CHEMBL3120163, “Octulosonic acid derivatives from Roman chamomile (Chamaemelum nobile) with activities against inflammation and metabolic disorder” (J Nat Prod, 2014)
